Assay results taken from ChEMBL document CHEMBL1147105, “In vitro and in vivo activities of PD 0305970 and PD 0326448, new bacterial gyrase/topoisomerase inhibitors with potent antibacterial activities versus multidrug-resistant gram-positive and fastidious organism groups” (2007).
Values after ≈ are worked out from the molar mass of the structure shown.

Tests used:
[1] = tested on: Streptococcus pneumoniae; experiment: Antibacterial activity against levofloxacin-resistant Streptococcus pneumoniae; assay type: functional
Method in brief: (§1)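 Broth microdilution MIC per CLSI guidelines, incubated at 35°C. Cation-adjusted Mueller-Hinton broth for nonfastidious organisms and staphylococci. Streptococci tested in the same broth with 3% lysed horse blood. Anaerobes tested in supplemented Brucella broth inside an anaerobe chamber (5% CO2, 5% H2, 90% N2), read after 48 h. Strains were mainly recent clinical isolates with confirmed identity.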

[2] = tested on: Enterococcus gallinarum; experiment: Antibacterial activity against Enterococcus gallinarum; assay type: functional
[3] = tested on: Prevotella sp.; experiment: Antibacterial activity against Prevotella sp.; assay type: functional
Method in brief: (§2)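 Anaerobic broth microdilution MIC following CLSI guidelines, in supplemented Brucella broth. Run in an anaerobe chamber under 5% CO2, 5% H2 and 90% N2 at 35°C, and read after 48 h. Reported as MIC range, MIC50 and MIC90.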

[4] = tested on: Klebsiella pneumoniae; experiment: Antibacterial activity against Klebsiella pneumoniae; assay type: functional
Method in brief: (§3)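 Broth microdilution MIC following CLSI guidelines, in cation-adjusted Mueller-Hinton broth, incubated at 35°C. Recent clinical isolates and reference strains, with identity confirmed by automated and standard microbiological methods. Results reported as MIC range, MIC50 and MIC90.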

[5] = tested on: Moraxella catarrhalis; experiment: Antibacterial activity against beta-lactamase positive Moraxella catarrhalis; assay type: functional
[6] = tested on: Shigella flexneri; experiment: Antibacterial activity against Shigella flexneri; assay type: functional; method in brief: as §3
[7] = tested on: Anaerococcus prevotii; experiment: Antibacterial activity against Peptostreptococcus prevotii; assay type: functional; method in brief: as §2
[8] = tested on: Streptococcus sanguinis; experiment: Antibacterial activity against Streptococcus sanguis; assay type: functional
Method in brief: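 Broth microdilution MIC following CLSI guidelines, in cation-adjusted Mueller-Hinton broth with 3% lysed horse blood. Plates incubated at 35°C. Clinical isolates and reference strains, with identity confirmed by standard microbiological methods.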

[9] = tested on: Clostridioides difficile; experiment: Antibacterial activity against Clostridium difficile; assay type: functional; method in brief: as §2
[10] = tested on: Moraxella catarrhalis; experiment: Antibacterial activity against beta-lactamase negative Moraxella catarrhalis; assay type: functional
[11] = tested on: Streptococcus pneumoniae; experiment: Antibacterial activity against penicillin-intermediate resistant Streptococcus pneumoniae; assay type: functional; method in brief: as §1
[12] = tested on: Neisseria gonorrhoeae; experiment: Antibacterial activity against Neisseria gonorrhoeae; assay type: functional
Method in brief: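 MIC by broth microdilution in gonococcal broth, incubated at 35°C in 5% CO2. Reported as MIC range, MIC50 and MIC90.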

[13] = tested on: Cutibacterium acnes; experiment: Antibacterial activity against Propionibacterium acnes; assay type: functional
[14] = tested on: Alloiococcus otitis; experiment: Antibacterial activity against Alloiococcus otitidis; assay type: functional
Method in brief: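 MIC by broth microdilution following CLSI guidelines, in cation-adjusted Mueller-Hinton broth with 3% lysed horse blood. Incubated at 35°C and read after 48 h. Reported as MIC range, MIC50 and MIC90.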

[15] = tested on: Enterococcus casseliflavus; experiment: Antibacterial activity against Enterococcus casseliflavus; assay type: functional
[16] = tested on: Listeria monocytogenes; experiment: Antibacterial activity against Listeria monocytogenes; assay type: functional
Method in brief: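 Broth microdilution MIC following CLSI guidelines, in cation-adjusted Mueller-Hinton broth containing 3% lysed horse blood, incubated at 35°C. Clinical isolates with identity confirmed. Reported as MIC range, MIC50 and MIC90.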

[17] = tested on: Prevotella bivia; experiment: Antibacterial activity against Prevotella bivia; assay type: functional; method in brief: as §2
[18] = tested on: Stenotrophomonas maltophilia; experiment: Antibacterial activity against Stenotrophomonas maltophilia; assay type: functional; method in brief: as §3
[19] = tested on: Serratia marcescens; experiment: Antibacterial activity against Serratia marcescens; assay type: functional; method in brief: as §3
[20] = tested on: Prevotella melaninogenica; experiment: Antibacterial activity against Prevotella melaninogenica; assay type: functional; method in brief: as §2
[21] = tested on: Klebsiella aerogenes; experiment: Antibacterial activity against Enterobacter aerogenes; assay type: functional; method in brief: as §3
[22] = tested on: Bacteroides fragilis; experiment: Antibacterial activity against Bacteroides fragilis; assay type: functional; method in brief: as §2
[23] = tested on: Shigella sonnei; experiment: Antibacterial activity against Shigella sonnei; assay type: functional; method in brief: as §3
[24] = tested on: Enterococcus faecalis; experiment: Antibacterial activity against beta-lactamase positive Enterococcus faecalis; assay type: functional
Method in brief: (§4)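 MIC by CLSI broth microdilution for nonfastidious organisms, in cation-adjusted Mueller-Hinton broth incubated at 35°C.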

[25] = tested on: Parabacteroides distasonis; experiment: Antimicrobial activity against Bacteroides distasonis; assay type: functional
Method in brief: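 Anaerobic broth microdilution MIC following CLSI guidelines, in supplemented Brucella broth. Incubated at 35°C in a chamber under 5% CO2, 5% H2 and 90% N2. Read after 48 h.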

[26] = tested on: Enterococcus faecium; experiment: Antibacterial activity against Enterococcus faecium; assay type: functional; method in brief: as §1
[27] = tested on: Proteus vulgaris; experiment: Antibacterial activity against Proteus vulgaris; assay type: functional; method in brief: as §3
[28] = tested on: Klebsiella pneumoniae; experiment: Antibacterial activity against beta-lactamase positive Klebsiella pneumoniae; assay type: functional; method in brief: as §4
[29] = tested on: Actinomyces sp.; experiment: Antibacterial activity against Actinomyces sp.; assay type: functional
[30] = tested on: Fusobacterium necrophorum; experiment: Antibacterial activity against Fusobacterium necrophorum; assay type: functional; method in brief: as §2
[31] = tested on: Salmonella enteritidis; experiment: Antibacterial activity against Salmonella enterica serovar Enteritidis; assay type: functional, Salmonella enterica subsp. enterica serovar Enteritidis; method in brief: as §3
[32] = tested on: Salmonella typhimurium; experiment: Antibacterial activity against Salmonella enterica serovar Typhimurium; assay type: functional, Salmonella enterica subsp. enterica serovar Typhimurium; method in brief: as §3
[33] = tested on: Clostridium perfringens; experiment: Antibacterial activity against Clostridium perfringens; assay type: functional; method in brief: as §1
[34] = tested on: Enterococcus faecium; experiment: Antibacterial activity against VanA-resistant Enterococcus faecium; assay type: functional; method in brief: as §1
[35] = tested on: Peptostreptococcus anaerobius; experiment: Antibacterial activity against Peptostreptococcus anaerobius; assay type: functional; method in brief: as §2

C[C@H]1NCc2cc(-c3ccc4c(=O)c(C(=O)O)cn(C5CC5)c4c3OC(F)F)ccc21 [GARENOXACIN]
MIC50 [1]: 1 µg/mL (≈ 2.35 µM)
MIC90 [1]: 2 µg/mL (≈ 4.69 µM)
MIC50 [2]: 0.25 µg/mL (≈ 0.586 µM)
MIC90 [2]: 0.2 µg/mL (≈ 0.469 µM)
MIC50 [3]: 0.25 µg/mL (≈ 0.586 µM)
MIC90 [3]: 1 µg/mL (≈ 2.35 µM)
MIC50 [4]: 0.25 µg/mL (≈ 0.586 µM)
MIC90 [4]: 1 µg/mL (≈ 2.35 µM)
MIC50 [5]: 0.06 µg/mL (≈ 0.141 µM)
MIC90 [5]: 0.06 µg/mL (≈ 0.141 µM)
MIC50 [6]: 0.03 µg/mL (≈ 0.0704 µM)
MIC90 [6]: 0.125 µg/mL (≈ 0.293 µM)
MIC [7]: 0.015 µg/mL (≈ 0.0352 µM)
MIC50 [8]: 0.125 µg/mL (≈ 0.293 µM)
MIC90 [8]: 0.25 µg/mL (≈ 0.586 µM)
MIC50 [9]: 0.5 µg/mL (≈ 1.17 µM)
MIC90 [9]: 1 µg/mL (≈ 2.35 µM)
MIC50 [10]: 0.03 µg/mL (≈ 0.0704 µM)
MIC90 [10]: 0.03 µg/mL (≈ 0.0704 µM)
MIC50 [11]: 0.25 µg/mL (≈ 0.586 µM)
MIC90 [11]: 0.25 µg/mL (≈ 0.586 µM)
MIC50 [12]: 0.004 µg/mL (≈ 0.00938 µM)
MIC90 [12]: 0.004 µg/mL (≈ 0.00938 µM)
MIC50 [13]: 1 µg/mL (≈ 2.35 µM)
MIC90 [13]: 2 µg/mL (≈ 4.69 µM)
MIC50 [14]: ≤ 0.001 µg/mL
MIC90 [14]: ≤ 0.001 µg/mL
MIC50 [15]: 0.25 µg/mL (≈ 0.586 µM)
MIC90 [15]: 0.5 µg/mL (≈ 1.17 µM)
MIC50 [16]: 0.25 µg/mL (≈ 0.586 µM)
MIC90 [16]: 0.5 µg/mL (≈ 1.17 µM)
MIC50 [17]: 0.25 µg/mL (≈ 0.586 µM)
MIC90 [17]: 1 µg/mL (≈ 2.35 µM)
MIC50 [18]: 4 µg/mL (≈ 9.38 µM)
MIC90 [18]: 8 µg/mL (≈ 18.8 µM)
MIC50 [19]: 1 µg/mL (≈ 2.35 µM)
MIC90 [19]: 8 µg/mL (≈ 18.8 µM)
MIC50 [20]: 0.25 µg/mL (≈ 0.586 µM)
MIC90 [20]: 1 µg/mL (≈ 2.35 µM)
MIC50 [21]: 2 µg/mL (≈ 4.69 µM)
MIC90 [21]: > 64 µg/mL
MIC50 [22]: 0.5 µg/mL (≈ 1.17 µM)
MIC90 [22]: 2 µg/mL (≈ 4.69 µM)
MIC50 [23]: 0.03 µg/mL (≈ 0.0704 µM)
MIC90 [23]: 0.125 µg/mL (≈ 0.293 µM)
MIC [24]: 0.125 µg/mL (≈ 0.293 µM)
MIC50 [25]: 2 µg/mL (≈ 4.69 µM)
MIC90 [25]: 4 µg/mL (≈ 9.38 µM)
MIC50 [26]: 8 µg/mL (≈ 18.8 µM)
MIC90 [26]: 32 µg/mL (≈ 75 µM)
MIC [27]: 0.25 µg/mL (≈ 0.586 µM)
MIC50 [28]: 1 µg/mL (≈ 2.35 µM)
MIC90 [28]: 64 µg/mL (≈ 150 µM)
MIC [29]: 0.125 µg/mL (≈ 0.293 µM)
MIC [30]: 0.125 µg/mL (≈ 0.293 µM)
MIC50 [31]: 0.03 µg/mL (≈ 0.0704 µM)
MIC90 [31]: 0.125 µg/mL (≈ 0.293 µM)
MIC50 [32]: 0.03 µg/mL (≈ 0.0704 µM)
MIC90 [32]: 0.125 µg/mL (≈ 0.293 µM)
MIC50 [33]: 0.5 µg/mL (≈ 1.17 µM)
MIC90 [33]: 1 µg/mL (≈ 2.35 µM)
MIC50 [34]: 8 µg/mL (≈ 18.8 µM)
MIC90 [34]: 16 µg/mL (≈ 37.5 µM)
MIC [35]: 0.015 µg/mL (≈ 0.0352 µM)
